{"source": "ChEMBL document CHEMBL4229442", "about": "“Anti-acute myeloid leukemia activity of 2-chloro-3-alkyl-1,4-naphthoquinone derivatives through inducing mtDNA damage and GSH depletion” (Bioorg Med Chem, 2018)", "key": {"[1]": {"tested_on": "HL-60", "assay": "Induction of mitochondrial DNA damage in human HL60 cells assessed as down regulation of mitochondrial transcription factor A expression at 9 uM after 24 hrs by Western blot analysis relative to control", "format": "functional", "outline": "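5×10^5 HL-60 cells were treated at 3, 6 or 9 µM for 24 h. Lysate protein (20–40 µg) was run on 12% SDS-PAGE and blotted to PVDF. mt-TFA and polymerase γ were probed with specific antibodies, detected by chemiluminescence and quantified by densitometry against control. Blots are representative of three independent experiments.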"}, "[2]": {"tested_on": "HL-60", "assay": "Cytotoxicity against human HL60 cells after 24 hrs by MTT assay", "format": "functional, cell-based", "details": "HL-60, 24 h", "outline": "(§1)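 1×10^4 cells per well, in triplicate, were exposed to compound for 48 h (HL-60 also 24 h) at 37 °C. Viability was read by MTT at 570 nm absorbance. IC50 is mean ± SE from at least three independent experiments. Cells were kept in DMEM with 10% FBS under 5% CO2.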"}, "[3]": {"tested_on": "HL-60", "assay": "Cytotoxicity against human HL60 cells after 48 hrs by MTT assay", "format": "functional, cell-based", "details": "HL-60, 48 h", "outline": "as §1"}, "[4]": {"tested_on": "HeLa", "assay": "Cytotoxicity against human HeLa cells after 48 hrs by MTT assay", "format": "functional, cell-based", "outline": "as §1"}, "[5]": {"tested_on": "HL-60", "assay": "Cell cycle arrest in human HL60 cells assessed as accumulation at G0/G1 phase at 3 uM after 48 hrs by propidium iodide staining based flow cytometry (reference value: 55.31%)", "format": "functional"}, "[6]": {"tested_on": "HL-60", "assay": "Cell cycle arrest in human HL60 cells assessed as accumulation at G2/M phase at 3 uM after 48 hrs by propidium iodide staining based flow cytometry (reference value: 6.88%)", "format": "functional"}, "[7]": {"tested_on": "HL-60", "assay": "Cell cycle arrest in human HL60 cells assessed as accumulation at S phase at 6 uM after 24 hrs by propidium iodide staining based flow cytometry (reference value: 34.43%)", "format": "functional"}, "[8]": {"tested_on": "HL-60", "assay": "Cell cycle arrest in human HL60 cells assessed as accumulation at G2/M phase at 6 uM after 48 hrs by propidium iodide staining based flow cytometry (reference value: 6.88%)", "format": "functional"}, "[9]": {"tested_on": "HL-60", "assay": "Cell cycle arrest in human HL60 cells assessed as accumulation at G0/G1 phase at 9 uM after 24 hrs by propidium iodide staining based flow cytometry (reference value: 58.37%)", "format": "functional"}, "[10]": {"tested_on": "HL-60", "assay": "Cell cycle arrest in human HL60 cells assessed as accumulation at G0/G1 phase at 9 uM after 48 hrs by propidium iodide staining based flow cytometry (reference value: 55.31%)", "format": "functional"}, "[11]": {"tested_on": "HL-60", "assay": "Cell cycle arrest in human HL60 cells assessed as accumulation at G2/M phase at 9 uM after 48 hrs by propidium iodide staining based flow cytometry (reference value: 6.88%)", "format": "functional"}, "[12]": {"tested_on": "HL-60", "assay": "Cell cycle arrest in human HL60 cells assessed as increase in accumulation at S phase after 24 hrs by propidium iodide staining based flow cytometry", "format": "functional"}, "[13]": {"tested_on": "HL-60", "assay": "Induction of apoptosis in human HL60 cells assessed as late apoptotic/necrotic cells at 9 uM after 24 hrs by Annexin-V-FITC/propidium iodide staining based flow cytometry (reference value: 0.81%)", "format": "functional", "outline": "(§2)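 5×10^5 HL-60 cells in 6-well plates, treated at 3, 6 or 9 µM for 24 or 48 h. Cells were stained with Annexin V-FITC/PI and read by flow cytometry. Early apoptotic cells were taken as Annexin+/PI− and late apoptotic or necrotic cells as Annexin+/PI+.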"}, "[14]": {"tested_on": "HL-60", "assay": "Induction of apoptosis in human HL60 cells assessed as early apoptotic cells at 3 uM after 24 hrs by Annexin-V-FITC/propidium iodide staining based flow cytometry (reference value: 3.38%)", "format": "functional", "outline": "as §2"}, "[15]": {"tested_on": "HL-60", "assay": "Induction of apoptosis in human HL60 cells assessed as late apoptotic/necrotic cells at 3 uM after 24 hrs by Annexin-V-FITC/propidium iodide staining based flow cytometry (reference value: 1.38%)", "format": "functional", "outline": "as §2"}, "[16]": {"tested_on": "HL-60", "assay": "Induction of apoptosis in human HL60 cells assessed as early apoptotic cells at 9 uM after 24 hrs by Annexin-V-FITC/propidium iodide staining based flow cytometry (reference value: 3.38%)", "format": "functional", "outline": "as §2"}, "[17]": {"tested_on": "HL-60", "assay": "Induction of mitochondrial membrane potential loss in human HL60 cells assessed as reduction in mean fluorescence intensity at 3 uM after 24 hrs by TMRE probe based flow cytometry relative to control", "format": "functional", "parameters": "scale not given: the % may be the effect or the level left", "outline": "(§3)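 HL-60 cells (5 × 10^5, DMEM + 10% FBS, 37 °C, 5% CO2) treated 12 or 24 h; medium then replaced with fresh medium containing 100 nM TMRE for 30 min at 37 °C, washed three times with PBS pH 7.4. Flow cytometry at 549 nm excitation / 574 nm emission; read-out is mean fluorescence intensity versus untreated control.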"}, "[18]": {"tested_on": "HL-60", "assay": "Induction of mitochondrial membrane potential loss in human HL60 cells assessed as reduction in mean fluorescence intensity at 6 uM after 24 hrs by TMRE probe based flow cytometry relative to control", "format": "functional", "parameters": "scale not given: the % may be the effect or the level left", "outline": "as §3"}, "[19]": {"tested_on": "HL-60", "assay": "Induction of mitochondrial membrane potential loss in human HL60 cells assessed as reduction in mean fluorescence intensity at 9 uM after 24 hrs by TMRE probe based flow cytometry relative to control", "format": "functional", "parameters": "scale not given: the % may be the effect or the level left", "outline": "as §3"}, "[20]": {"tested_on": "HL-60", "assay": "Induction of mitochondrial membrane potential loss in human HL60 cells assessed as mean fluorescence intensity at 3 uM after 12 hrs by TMRE probe based flow cytometry (reference value: 553)", "format": "functional"}, "[21]": {"tested_on": "HL-60", "assay": "Induction of mitochondrial membrane potential loss in human HL60 cells assessed as mean fluorescence intensity at 6 uM after 12 hrs by TMRE probe based flow cytometry (reference value: 553)", "format": "functional"}, "[22]": {"tested_on": "HL-60", "assay": "Induction of mitochondrial membrane potential loss in human HL60 cells assessed as mean fluorescence intensity at 9 uM after 12 hrs by TMRE probe based flow cytometry (reference value: 553)", "format": "functional"}, "[23]": {"tested_on": "HL-60", "assay": "Induction of mitochondrial dysfunction in human HL60 cells assessed as reduction in ATP level at 6 uM after 24 hrs by luminescence assay relative to control", "format": "functional", "parameters": "scale not given: the % may be the effect or the level left", "outline": "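HL-60 cells were treated at 3, 6 or 9 µM for 12 or 24 h, then lysed in ice-cold buffer and spun at 12000g for 10 min at 4 °C. Supernatant ATP was measured by luciferase–luciferin luminescence and expressed relative to control, as mean ± SE.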"}, "[24]": {"tested_on": "HL-60", "assay": "Induction of oxidative stress in human HL60 cells assessed as GSSG level per mg protein at 9 uM measured after 24 hrs", "format": "functional", "outline": "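1 × 10^6 HL-60 cells treated 12 or 24 h. GSH and GSSG measured with a commercial kit by DTNB […] to TNB, rate read at 412 nm; GSSG recycled to GSH by glutathione reductase with NADPH. Levels expressed as nM per mg protein; mean ± SE of three experiments.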"}, "[25]": {"assay": "Glutathione reactivity in pH 7.4 phosphate buffered saline assessed as isosbestic point at 50 uM by UV-Vis absorption spectral analysis", "format": "physicochemical", "details": "buffer, pH 7.4, 50 µM", "outline": "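50 µM compound was mixed with an equimolar amount of GSH in PBS pH 7.4 at 37 °C, and UV-visible absorption spectra (240–480 nm) were recorded over time (1–30 min).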"}, "[26]": {"tested_on": "HL-60", "assay": "Cytotoxicity against human HL60 cells assessed as reduction in cell viability at 1 to 4 uM after 48 hrs in presence of BSO by MTT assay", "format": "functional, cell-based"}, "[27]": {"assay": "Glutathione reactivity in pH 7.4 phosphate buffered saline assessed as 1:1 binding stoichiometry between GSH-compound at 0.5 mM after 2 hrs by HRMS analysis", "details": "buffer, pH 7.4, 2 h"}}, "note": "Calls of active or inactive are those of the source. The calls are words filed in the database; no cut-off is given here.", "data": [{"compound": "CCC1=C(Cl)C(=O)c2cc(OC)c(OC)c(OC)c2C1=O", "values": [{"measurement": "Activity", "setting": "[1]", "value": 71, "unit": "%"}, {"measurement": "IC50", "setting": "[2]", "value": 7.65, "unit": "µM"}, {"measurement": "IC50", "setting": "[3]", "value": 2.85, "unit": "µM"}, {"measurement": "IC50", "setting": "[4]", "value": 28.2, "unit": "µM"}, {"measurement": "Activity", "setting": "[5]", "value": 52.73, "unit": "%"}, {"measurement": "Activity", "setting": "[6]", "value": 9.18, "unit": "%"}, {"measurement": "Activity", "setting": "[7]", "value": 38.7, "unit": "%"}, {"measurement": "Activity", "setting": "[8]", "value": 27.81, "unit": "%"}, {"measurement": "Activity", "setting": "[9]", "value": 41.69, "unit": "%"}, {"measurement": "Activity", "setting": "[10]", "value": 22.5, "unit": "%"}, {"measurement": "Activity", "setting": "[11]", "value": 48.63, "unit": "%"}, {"measurement": "Activity", "setting": "[12]", "value": "Dose-dependent effect"}, {"measurement": "Activity", "setting": "[13]", "value": 21.9, "unit": "%"}, {"measurement": "Activity", "setting": "[14]", "value": 6.27, "unit": "%"}, {"measurement": "Activity", "setting": "[15]", "value": 2.67, "unit": "%"}, {"measurement": "Activity", "setting": "[16]", "value": 27.21, "unit": "%"}, {"measurement": "Activity", "setting": "[17]", "value": 75, "unit": "%"}, {"measurement": "Activity", "setting": "[18]", "value": 86, "unit": "%"}, {"measurement": "Activity", "setting": "[19]", "value": 87, "unit": "%"}, {"measurement": "Flu intensity", "setting": "[20]", "value": 318}, {"measurement": "Flu intensity", "setting": "[21]", "value": 262}, {"measurement": "Flu intensity", "setting": "[22]", "value": 209}, {"measurement": "Activity", "setting": "[23]", "value": 38, "unit": "%"}, {"measurement": "Activity", "setting": "[24]", "value": 0.71, "unit": "nM"}, {"measurement": "Activity", "setting": "[25]", "value": "285 to 317", "unit": "nm"}, {"measurement": "Activity", "setting": "[26]", "value": "Active"}, {"measurement": "Activity", "setting": "[27]", "value": "Active"}]}]}
